What all share (format): functional
The subject of one experiment is Candida albicans. The experiment can be described thus: Minimum inhibitory concentration tested in vitro against Candida albicans. In short, it runs like this:
(§1)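 Robotic broth microdilution: DMSO stocks diluted in broth to a starting 20 µg/mL, serial 2-fold dilutions. Yeasts grown on Sabouraud dextrose agar, 35°C, 24 h, suspended in saline and adjusted to 1 × 10^5 conidia/mL in Sabouraud dextrose broth (hemacytometer count).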

Another experiment has as its system Aspergillus fumigatus. The experiment is described as follows: Minimum inhibitory concentration tested in vitro against Aspergillus fumigatus. Summed up: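 A. fumigatus broth microdilution: spores teased from mycelia grown on potato dextrose agar into 0.1% Tween 80/saline, adjusted to 1 × 10^5 spores/mL in Sabouraud broth. Compounds from DMSO, starting at 20 µg/mL, serial 2-fold dilutions.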

In experiment [1] the test system is Mus musculus. The experiment can be described thus: Effective dose against Candida albicans tested in infected mice on intraperitoneal administration. The note with it: ip. In short, it runs like this: (§2)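 C. albicans systemic infection in mice: 2 × 10^6 blastoconidia iv (0.1 mL, lateral tail vein). Dosed ip (0.2 mL) at 0, 4, 24 and 48 h post-infection at 20, 10 and 5.0 mg/kg, six mice per level, in 4.0% hydroxypropyl β cyclodextrin/sodium acetate pH 7.0/1.75% dextrose; vehicle-dosed infected controls (10). Morbidity/mortality followed 7 days; ED50 by Reed–Muench.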

The test system of the next experiment is Cryptococcus neoformans. The experiment can be described thus: Minimum inhibitory concentration tested in vitro against Cryptococcus neoformans. In short, it runs like this:
as §1

Another experiment has as its system Candida parapsilosis. The experiment is described as follows: Minimum inhibitory concentration tested in vitro against Candida parapsilosis. Summed up: as §1
A further experiment deals with Histoplasma capsulatum. The experiment can be described thus: Minimum inhibitory concentration tested in vitro against Histoplasma capsulatum. Summed up: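 Robotic broth microdilution. Compounds dissolved in 100% DMSO, diluted in broth to start at 20 µg/mL in the first wells after inoculum, then serial 2-fold dilutions. Conidia suspended in saline and adjusted to 1 × 10^5 conidia/mL in Sabouraud dextrose broth. Incubated 48 h at 35 °C in ambient air. MIC = lowest concentration inhibiting 90–100% of visible growth vs untreated controls.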

The test system of experiment [2] is Mus musculus. The experiment can be described thus: Effective dose administered intraperitoneally against Candida albicans infected mice. The note with it: ip. Summed up:
as §2

The mark [3] stands for this setting: Candida albicans, read-out: MIC.
Where [4] appears, read: Aspergillus fumigatus, read-out: MIC.
[5] abbreviates: Cryptococcus neoformans, read-out: MIC.
[6] abbreviates: Lodderomyces parapsilosis, read-out: MIC.
[7] abbreviates: Histoplasma capsulatum, read-out: MIC.

Molecules are shown by their SMILES. Converted amounts (≈) assume the structure as drawn.

One may read the MIC as the smallest concentration in the dilution series that meets the test's criterion for growth inhibition. As usually defined, the ED50 is the dose at which the effect has come halfway, by size or by number of responders. For `C/C=C1/NC(=O)[C@H]([C@H](C)O)NC(=O)[C@H](CCN)NC(=O)[C@H](CCCCN)NC(=O)[C@H](CC(=O)O)NC(=O)[C@@H](CCN)NC(=O)[C@@H](NC(=O)CC(O)C(O)CCCCCCCCCC)COC(=O)[C@H]([C@H](O)CCl)NC(=O)[C@H]([C@H](O)C(=O)O)NC1=O` (stereo not given in full), the results for the MIC with Candida albicans (setting [3]), in the experiment with Aspergillus fumigatus (setting [4]) and in the experiment on Cryptococcus neoformans (setting [5]) were 0.625 µg/mL (≈ 0.511 µM), 10 µg/mL (≈ 8.17 µM) and 0.078 µg/mL (≈ 0.0637 µM), respectively. The ED50 in the experiment on Mus musculus [1] was determined as 7.1 mg/kg.
On to `C/C=C1/NC(=O)[C@H]([C@H](C)O)NC(=O)[C@H](CCN)NC(=O)[C@H](CCCCN)NC(=O)[C@H](CC(=O)O)NC(=O)[C@@H](CCN)NC(=O)[C@@H](NC(=O)CCCCCCCCCCCCCCC)COC(=O)[C@H]([C@H](O)CCl)NC(=O)[C@H]([C@H](O)C(=O)O)NC1=O`, for which the MIC in the experiment on Candida albicans (setting [3]) is 10 µg/mL (≈ 8.2 µM); with Candida parapsilosis (setting [6]) it was 10 µg/mL (≈ 8.2 µM); with Histoplasma capsulatum (setting [7]), 10 µg/mL (≈ 8.2 µM); in the experiment on Cryptococcus neoformans (setting [5]), 1.25 µg/mL (≈ 1.02 µM).
Consider `C/C=C1/NC(=O)[C@H]([C@H](C)O)NC(=O)[C@H](CCN)NC(=O)[C@H](CCCCN)NC(=O)[C@H](CC(=O)O)NC(=O)[C@@H](CCN)NC(=O)[C@@H](NC(=O)C[C@@H](O)CCCCCCCCCCCCC)COC(=O)[C@H]([C@H](O)CCl)NC(=O)[C@H]([C@H](O)C(=O)O)NC1=O`, for which the MIC with Candida albicans (setting [3]) was determined as 5 µg/mL (≈ 4.05 µM); in the experiment on Aspergillus fumigatus (setting [4]), 20 µg/mL (≈ 16.2 µM); in the experiment on Candida parapsilosis (setting [6]) it was 5 µg/mL (≈ 4.05 µM); with Histoplasma capsulatum (setting [7]) it was 5 µg/mL (≈ 4.05 µM); in the experiment with Cryptococcus neoformans (setting [5]) it was 5 µg/mL (≈ 4.05 µM).
As to `C/C=C1/NC(=O)[C@H]([C@H](C)O)NC(=O)[C@H](CCN)NC(=O)[C@H](CCCCN)NC(=O)[C@H](CC(=O)O)NC(=O)[C@@H](CCN)NC(=O)[C@@H](NC(=O)CC(O)CCCCCCCCC)COC(=O)[C@H]([C@H](O)CCl)NC(=O)[C@H]([C@H](O)C(=O)O)NC1=O` (stereo not given in full), the MIC in the experiment on Candida albicans (setting [3]) was 10 µg/mL (≈ 8.48 µM); with Aspergillus fumigatus (setting [4]), above 20 µg/mL; in the experiment with Cryptococcus neoformans (setting [5]) it was 1.25 µg/mL (≈ 1.06 µM).
Take `C/C=C1/NC(=O)[C@H]([C@H](C)O)NC(=O)[C@H](CCN)NC(=O)[C@H](CCCCN)NC(=O)[C@H](CC(=O)O)NC(=O)[C@@H](CCN)NC(=O)[C@@H](NC(=O)CC(O)C(O)CCCCCCCCCCCC)COC(=O)[C@H]([C@H](O)CCl)NC(=O)[C@H]([C@H](O)C(=O)O)NC1=O` (stereo not given in full): the MIC with Candida albicans (setting [3]) was found to be 0.078 µg/mL (≈ 0.0623 µM); in the experiment on Aspergillus fumigatus (setting [4]) it was 1.25 µg/mL (≈ 0.999 µM); in the experiment on Cryptococcus neoformans (setting [5]), 0.02 µg/mL (≈ 0.016 µM). Besides, the ED50 in the experiment with Mus musculus [2] was above 5 mg/kg.
In the case of `C/C=C1/NC(=O)[C@H]([C@H](C)O)NC(=O)[C@H](CCN)NC(=O)[C@H](CCCCN)NC(=O)[C@H](CC(=O)O)NC(=O)[C@@H](CCN)NC(=O)[C@@H](NC(=O)CC(O)C(O)CCCCCCCCCCC)COC(=O)[C@H]([C@H](O)CCl)NC(=O)[C@H]([C@H](O)C(=O)O)NC1=O` (stereo not given in full), the MIC with Candida albicans (setting [3]) was 2.5 µg/mL (≈ 2.02 µM); with Aspergillus fumigatus (setting [4]), above 20 µg/mL; with Cryptococcus neoformans (setting [5]), 1.25 µg/mL (≈ 1.01 µM).
On to `C/C=C1/NC(=O)[C@H]([C@H](C)O)NC(=O)[C@H](CCN)NC(=O)[C@H](CCCCN)NC(=O)[C@H](CC(=O)O)NC(=O)[C@@H](CCN)NC(=O)[C@@H](NC(=O)CC(O)CCCCCCCCCCC)COC(=O)[C@H]([C@H](O)CCl)NC(=O)[C@H]([C@H](O)C(=O)O)NC1=O` (stereo not given in full), for which the MIC in the experiment with Candida albicans (setting [3]) came out at 0.156 µg/mL (≈ 0.129 µM); in the experiment with Aspergillus fumigatus (setting [4]) it was 10 µg/mL (≈ 8.28 µM); in the experiment with Cryptococcus neoformans (setting [5]), 0.02 µg/mL (≈ 0.0166 µM). Moreover, in the experiment on Mus musculus [2], the ED50 worked out at 3.5 mg/kg.
As for `C/C=C1/NC(=O)[C@H]([C@H](C)O)NC(=O)[C@H](CCN)NC(=O)[C@H](CCCCN)NC(=O)[C@H](CC(=O)O)NC(=O)[C@@H](CCN)NC(=O)[C@@H](NC(=O)C[C@H](O)CCCCCCCCCCCCC)COC(=O)[C@H]([C@H](O)CCl)NC(=O)[C@H]([C@H](O)C(=O)O)NC1=O` (stereo in doubt; form 1), the MIC was 0.039 µg/mL (≈ 0.0316 µM) in the experiment on Candida albicans (setting [3]); 0.312 µg/mL (≈ 0.252 µM) in the experiment with Aspergillus fumigatus; 0.039 µg/mL (≈ 0.0316 µM) in the experiment with Candida parapsilosis (setting [6]); 0.156 µg/mL (≈ 0.126 µM) in the experiment on Histoplasma capsulatum (setting [7]); below 0.01 µg/mL in the experiment on Cryptococcus neoformans (setting [5]).
On to `C/C=C1/NC(=O)[C@H]([C@H](C)O)NC(=O)[C@H](CCN)NC(=O)[C@H](CCCCN)NC(=O)[C@H](CC(=O)O)NC(=O)[C@@H](CCN)NC(=O)[C@@H](NC(=O)CC(O)CCCCCCCCCCCCC)COC(=O)[C@H]([C@H](O)CCl)NC(=O)[C@H]([C@H](O)C(=O)O)NC1=O` (stereo in doubt; form 1), for which the MIC was 0.156 µg/mL (≈ 0.126 µM) in the experiment with Candida albicans (setting [3]); 1.25 µg/mL (≈ 1.01 µM) in the experiment with Aspergillus fumigatus (setting [4]); 0.156 µg/mL (≈ 0.126 µM) with Candida parapsilosis (setting [6]); 0.312 µg/mL (≈ 0.252 µM) with Histoplasma capsulatum (setting [7]); below 0.01 µg/mL in the experiment with Cryptococcus neoformans (setting [5]).
Turning to `C/C=C1/NC(=O)[C@H]([C@H](C)O)NC(=O)[C@H](CCN)NC(=O)[C@H](CCCCN)NC(=O)[C@H](CC(=O)O)NC(=O)[C@@H](CCN)NC(=O)[C@@H](NC(=O)C[C@H](O)CCCCCCCCCCCCC)COC(=O)[C@H]([C@H](O)CCl)NC(=O)[C@H]([C@H](O)C(=O)O)NC1=O` (stereo in doubt; form 2), the MIC against Candida albicans was 0.039 µg/mL (≈ 0.0316 µM); against Aspergillus fumigatus, 0.625 µg/mL (≈ 0.506 µM); in the experiment with Candida parapsilosis, 0.02 µg/mL (≈ 0.0162 µM); in the experiment on Histoplasma capsulatum it was 0.156 µg/mL (≈ 0.126 µM).
For the compound `C/C=C1/NC(=O)[C@H]([C@H](C)O)NC(=O)[C@H](CCN)NC(=O)[C@H](CCCCN)NC(=O)[C@H](CC(=O)O)NC(=O)[C@@H](CCN)NC(=O)[C@@H](NC(=O)CC(O)CCCCCCCCCCCCC)COC(=O)[C@H]([C@H](O)CCl)NC(=O)[C@H]([C@H](O)C(=O)O)NC1=O` (stereo in doubt; form 2), the MIC turned out to be 0.156 µg/mL (≈ 0.126 µM) against Candida albicans, 0.625 µg/mL (≈ 0.506 µM) in the experiment with Aspergillus fumigatus and 0.005 µg/mL (≈ 0.00405 µM) against Cryptococcus neoformans. Also, the 50% effect level with Mus musculus [2] (ED50) was put at a dose of 2.5 mg/kg.
